Assay outcomes (PubChem)
An excerpt weighted towards active compounds, which were near 1.3% of everything screened.
BB579 growth dn: reduces growth of yeast BB579 in restrictive medium. S. cerevisiae BB579 growth, OD615, 48 h. inhibition, % at 10 µM. 140,000 compounds, 0.51% hits;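 active = inhibition above a set limit, 3 SD over the mean compound inhibition, cut at about 44% in these data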
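controls = amphotericin B 10 µg/mL, positive | assay system = DeaD yeast strain BB579 | schedule = 48 h compound exposure at 30 °C after 4 h preincubation | detection = OD615 turbidity measurement | medium = restrictive CSMM-D medium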
sdo1 growth: compounds rescuing growth of sdo1-depleted yeast, bone marrow failure model | S. cerevisiae sdo1-depleted JHY4D growth rescue, OD600 30 h; active compounds read high; pdr5 snq2 efflux-pump mutant strain | z-score at 10 µM | 140,000 compounds, 0.21% hits | AID 817;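 active = z-score above 3 at both the 24 hr and the 30 hr optical density reads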
Yeast life ext: yeast lifespan extension. S. cerevisiae growth with nicotinamide, OD615; deaD strain in restrictive glucose medium. 130,000 compounds, 0.68% hits. inhibition of the nicotinamide effect, % at 10 µM;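 active = inhibition above a set limit, placed 3 SD over the median of all compounds, cut at about 26% in these data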
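Material: Modified budding yeast, DeaD strain | Medium: Restrictive glucose medium | Probe or stimulus: 1.5 mM nicotinamide | Dosing: Single dose 10 µM compound, 0.25% DMSO | Times: 48 h at 30 °C | Technique: OD615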
HMGR II inh: inhibitors of class II HMG-CoA reductase from Enterococcus faecalis | inhibition, % at 10 µM | AID 1066 | purified E. faecalis HMGR, NADPH absorbance 340 nm kinetic | 190,000 compounds, 0.41% hits;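 active = inhibition above a set limit, the median over all tested compounds plus 3 SD, cut at about 9.5% in these data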;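 note: enzyme runs in reverse so mevalonate oxidation gives rising NADPH absorbance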
SDO1 rescue DR: confirmation of growth rescue in SDO1-depleted yeast, bone marrow failure. shares compounds with sdo1 growth. 440 compounds, 44% hits. S. cerevisiae JHY4D (SDO1-depleted) growth rescue, OD600, 30 h; active compounds read high; efflux-deficient strain, SNQ2 and PDR5 mutated. OD recovery (no concentration beside the values). AID 949;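 active = yeast growth recovered at 30 hours, either rising with dose fitted slope above 0.001 or with average optical density gain above 0.07, some results past the limit were not filed as active; inactive = growth falling with dose or no effect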
Of the large screens only hits and unclear results are named; the others gave an inactive call (follow-up assays come after a bar, where shown); ! = not confirmed by another sample.

O=C(Cn1ccc([N+](=O)[O-])n1)Nc1ccccn1	none (no result: BB579 growth dn, sdo1 growth, Yeast life ext)
O=C(CC1C(=O)NCCN1Cc1c(F)cccc1Cl)NC1CCCC1 (centres undefined)	none (no result: BB579 growth dn, sdo1 growth, Yeast life ext)
CCOc1ccc(NC(=O)N2CCC(C(N)=O)(N3CCCCC3)CC2)cc1	sdo1 growth 13.1 | SDO1 rescue DR inactive
COCCCn1c(SCC(=O)N2CC(=O)Nc3ccccc32)nnc1-c1ccoc1C	sdo1 growth 11 | SDO1 rescue DR 0.084
COc1ccc2c(c1)CCc1c(C(=O)NCCc3ccc(OC)c(OC)c3)noc1-2	none | SDO1 rescue DR inactive
O=C(C1COc2ccccc2O1)N1CCN(c2ccccc2Cl)CC1 (centres undefined)	none (no result: BB579 growth dn, sdo1 growth, Yeast life ext)
CCN(CC)S(=O)(=O)c1ccc(-c2nnc(SCC(=O)Nc3nc(C)cs3)o2)cc1	none | SDO1 rescue DR inactive
CCCc1nn(C)c(C(=O)Nc2ccc3ccccc3c2)c1Cl	sdo1 growth 4.12 | SDO1 rescue DR 0.0962
CCOc1cc(C#N)c(NC(=O)c2cccnc2Cl)cc1OCC	none
Cc1ccccc1N1CCN(Cc2c[nH]c3ccccc23)CC1	sdo1 growth 7.55 | SDO1 rescue DR inactive
CCCOc1ccc(N2C(=O)CC(SCc3nc4ccccc4[nH]3)C2=O)cc1 (centres undefined)	none (no result: BB579 growth dn, sdo1 growth, Yeast life ext)
Cn1c(=O)[nH]c(=O)c2c1nc(N1CCCC1)n2CCCSc1nnnn1-c1ccccc1	none | SDO1 rescue DR inactive
CC1CCc2c(sc(NC(=O)CSc3nnc(-c4ccccc4)o3)c2C#N)C1 (centres undefined)	none | SDO1 rescue DR 0.0914
COc1cccc(C(=O)OCC(=O)NCCc2ccccc2)c1OC	none (no result: BB579 growth dn, sdo1 growth, Yeast life ext)
CCN1CCN(CC(O)COCCOc2ccc(Br)cc2)CC1 (centres undefined)	sdo1 growth 6.9 | SDO1 rescue DR inactive
O=C1c2oc3ccccc3c(=O)c2C(c2cccc(O)c2)N1CCCN1CCOCC1 (centres undefined)	none
CC(/C=N/NC(=O)Cn1cnc2c1c(=O)n(C)c(=O)n2C)=C\c1ccccc1	none
COc1cc(/C=N/NC(=O)CCC(=O)NCc2ccccc2)cc(OC)c1OC	sdo1 growth 4.5 | SDO1 rescue DR 0.095
Cc1cc(C)c(-c2csc(NC(=O)COC(=O)c3ccc4c(c3)OCO4)n2)c(C)c1	none | SDO1 rescue DR inactive
CCCCCCCCNC(=O)c1cnccn1	sdo1 growth 9.4 | SDO1 rescue DR inactive
C=CC[C@@H]1Cc2c(Br)ccc(Br)c2[C@@H](CC=C)N1	sdo1 growth 6.52 | SDO1 rescue DR 0.104
CC(=O)c1cccc(NC(=O)C2CCCN(S(=O)(=O)c3ccc(F)cc3)C2)c1 (centres undefined)	none
O=C(Nc1ccc(S(=O)(=O)NCc2cccnc2)cc1)c1ccco1	none | SDO1 rescue DR inactive
CCNS(=O)(=O)c1ccc(CCC(=O)NCc2ccc(C)cc2)cc1	none (no result: BB579 growth dn, sdo1 growth, Yeast life ext)
CN1CCN(C(CC(=O)Nc2cccc(O)c2)C(=O)O)CC1 (centres undefined)	none (no result: BB579 growth dn, sdo1 growth, Yeast life ext)
Cc1ccc(S(=O)(=O)N2CCOCC2)cc1NC(=O)COc1ncnc2ccccc12	none
CC(C)NC(=O)CN1CCC(c2ccccc2)C(O)C1 (centres undefined)	none (no result: BB579 growth dn, sdo1 growth, Yeast life ext)
NC(=O)C1CC(=O)N(c2ccc(OCc3ccccc3Cl)cc2)C1 (centres undefined)	none (no result: BB579 growth dn, sdo1 growth, Yeast life ext)
C=CCC1NCCc2c(Br)cccc21 (centres undefined)	none (no result: BB579 growth dn, sdo1 growth, Yeast life ext)
CC(C)CNC(=O)CSc1nnc(-c2ccc(Cl)cc2)n1N	none (no result: BB579 growth dn, sdo1 growth, Yeast life ext)
O=C1N(Cc2cccc(Cl)c2)C[C@@H]2C[C@@H](c3c[nH]c4ccccc34)N3CCC[C@@]123	none (no result: BB579 growth dn, sdo1 growth, Yeast life ext)
COc1ccc(C2/C(=C(\O)c3ccc4c(c3)OCCO4)C(=O)C(=O)N2CCCN(C)C)cc1 (centres undefined)	none
CCCCCCCCNC(=O)c1cnsn1	none
Cc1c(Cl)cccc1NC(=O)c1ccc(-n2ccnc2)nc1	sdo1 growth 3.5 | SDO1 rescue DR inactive
CC(C)Cn1cc(Cl)c(=O)n(CC(C)C)c1=O	none (no result: BB579 growth dn, sdo1 growth, Yeast life ext)
CC(C)OCCCNC(=O)NC12CC3CC(CC(C3)C1)C2	sdo1 growth 9.4 | SDO1 rescue DR 0.079
COc1cc(C(=O)N2CCC(C(=O)Nc3cccc(C(C)=O)c3)CC2)cc(OC)c1OC	none | SDO1 rescue DR inactive
Nc1c(N2CCOCC2)cc(Cl)c2nonc12	sdo1 growth 5.96 | SDO1 rescue DR inactive
CCN(CC(=O)NC(C)C)C(=O)[C@H](C)NC(=O)c1ccc(Br)cc1	none (no result: BB579 growth dn, sdo1 growth, Yeast life ext)
Cc1ccc(S(=O)(=O)N2CCCCC2)cc1NC(=O)COC(=O)Cc1c(F)cccc1Cl	sdo1 growth 16.9 | SDO1 rescue DR 0.0896
COC(=O)c1c(NC(=O)CN2C(=O)NC3(CCc4ccccc4C3)C2=O)sc2c1CCCCC2 (centres undefined)	none
CCn1c(O)c(N=N)c2ccccc21	none (no result: BB579 growth dn, sdo1 growth, Yeast life ext)
COCCN1C(=O)C(O)=C(C(=O)c2ccco2)C1c1cccc(Oc2ccccc2)c1 (centres undefined)	sdo1 growth 9 | SDO1 rescue DR 0.076
Cc1nc2ccccn2c1C(=O)NCCCN1CCOCC1	none | SDO1 rescue DR 0.0889
Cn1c(=O)[nH]c(=O)c2c1nc(N1CCCCCC1)n2CCCSc1nnnn1-c1ccccc1	none
O=C(COc1ncnc2ccccc12)Nc1cccc(S(=O)(=O)N2CCOCC2)c1	sdo1 growth 3.64 | SDO1 rescue DR inactive
CC(C)c1ccc(NC(=O)COc2ccccn2)cc1	none (no result: BB579 growth dn, sdo1 growth, Yeast life ext)
CCOC(=O)N1CCN(C(=O)c2cc(OCC)c(OCC)c(OCC)c2)CC1	none (no result: BB579 growth dn, sdo1 growth, Yeast life ext)
O=C(Cc1coc(-c2ccc(F)cc2)n1)Nc1ccccc1	sdo1 growth 3.2 | SDO1 rescue DR inactive
Cc1csc(NC(=O)CSc2nnc(-c3ccc(S(=O)(=O)N4CCCC4)cc3)o2)n1	none
O=C(NCc1ccccc1)c1cccc(Br)n1	sdo1 growth 14.7 | SDO1 rescue DR inactive
CSc1cc(C)n(-c2ccc(Cl)cc2)c(=S)c1C(C)=O	sdo1 growth 10.9 | SDO1 rescue DR inactive
COc1cc(/C=N/NC(=S)N/N=C/c2cc(OC)c(OC)c(OC)c2)cc(OC)c1OC	sdo1 growth 3 | SDO1 rescue DR inactive
CC(C)NS(=O)(=O)c1ccc(OCC(=O)NCC2CCCO2)c(Cl)c1 (centres undefined)	none
CCn1c(O)c(N=NC2=NC(=O)CS2)c2ccccc21	sdo1 growth 15.9 | SDO1 rescue DR inactive
COC(=O)C1C(=O)OC(C)(C)C1C(C)C(=O)c1ccccc1 (centres undefined)	sdo1 growth 4.85 | SDO1 rescue DR inactive
O=C(CCC(=O)Nc1ccccc1Cl)N/N=C1\CCCc2ccccc21	sdo1 growth 12.6 | SDO1 rescue DR 0.0832
Cc1nc2nc(C)c(CCC(=O)NC(C)c3ccc4c(c3)OCCO4)c(C)n2n1 (centres undefined)	none | SDO1 rescue DR inactive
COc1ccc(-c2cc(C(F)(F)F)nc(SCC(=O)Nc3cc(C)on3)n2)cc1	none | SDO1 rescue DR 0.0841
COc1ccc(S(=O)(=O)N2CCCC(C(=O)Nc3cccc(C(C)=O)c3)C2)cc1 (centres undefined)	none | SDO1 rescue DR inactive
CCC(=O)NC(NC(=S)Nc1ccc(S(N)(=O)=O)cc1)C(Cl)(Cl)Cl (centres undefined)	none
CC(=O)c1cnn(-c2cc(Oc3cccc(C)c3)ncn2)c1C	sdo1 growth 6.88 | SDO1 rescue DR inactive
CC(=O)Nc1ccccc1C(=O)C(=O)NCCc1ccccc1	none (no result: BB579 growth dn, sdo1 growth, Yeast life ext)
CCCc1nn(C)c(C(=O)Nc2cccc(CC)c2)c1Cl	none
COc1c(/C=N/Nc2ccc([N+](=O)[O-])cc2[N+](=O)[O-])c(C)nn1-c1ccccc1	none | SDO1 rescue DR inactive
